Assays:
Format in all cases: functional
MCF7 [1] = experiment: Estrogenic effect in human MCF7 cells assessed as stimulation of cell proliferation at 0.1 ug/ml relative to control by [3H]hypoxanthine incorporation assay
Method in brief: (§1)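 MCF-7 cells were grown to confluence in DMEM with 10% FBS, trypsinized, and viable cells (Trypan blue) seeded at 10 000/well in phenol red-free medium. After overnight attachment, tamoxifen (2 μM) was added for 24 h. Cells were washed with Ca/Mg-free PBS, then exposed to test agents for 1 day. Triplicates; % proliferation scaled with no-compound as 0% and β-estradiol 10 nM as 100%; Dunnett's test.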

MCF7 [2] = experiment: Estrogenic effect in human MCF7 cells assessed as stimulation of cell proliferation at 1 ug/ml relative to control by [3H]hypoxanthine incorporation assay; method in brief: as §1
MCF7 [3] = experiment: Estrogenic effect in human MCF7 cells assessed as stimulation of cell proliferation at 10 ug/ml relative to control by [3H]hypoxanthine incorporation assay; method in brief: as §1
MCF7 [4] = experiment: Estrogenic effect in human MCF7 cells assessed as stimulation of cell proliferation at 0.1 nM relative to control by [3H]hypoxanthine incorporation assay
Method in brief: as §1, with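 “day. [3H]-hypoxanthine (9.25 kBq/well) was added for 12 h.” for “day.”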

MCF7 [5] = experiment: Estrogenic effect in human MCF7 cells assessed as stimulation of cell proliferation at 1 nM relative to control by [3H]hypoxanthine incorporation assay
Method in brief: as §1, with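 “day. [3H]-hypoxanthine (9.25 kBq/well) was added for 12 h.” for “day.”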

MCF7 [6] = experiment: Estrogenic effect in human MCF7 cells assessed as stimulation of cell proliferation at 10 nM relative to control by [3H]hypoxanthine incorporation assay
Method in brief: as §1, with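 “day. [3H]-hypoxanthine (9.25 kBq/well) was added for 12 h.” for “day.”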

SMILES	Activity (MCF7 [1]) [%]	Activity (MCF7 [2]) [%]	Activity (MCF7 [3]) [%]	Activity (MCF7 [4]) [%]	Activity (MCF7 [5]) [%]	Activity (MCF7 [6]) [%]
CC1=CC(=O)[C@@H]2[C@@](C)(CC1)CC[C@@]2(O)C(C)C	308.2	97.5	181.4			
C/C=C(/C)C(=O)O[C@@]1(C)CCC2=C(C(C)C)[C@@H](OCC)C[C@]2(C)CC1=O	223.9	321.4	974.4			
CC1=CC(=O)[C@@H]2[C@](C)(CC[C@@]2(O)C(C)C)CC1=O	5.9	-26.5	-285.7			
C[C@]12CC[C@@H]3c4ccc(O)cc4CC[C@H]3[C@@H]1CC[C@@H]2O [ESTRADIOL]				74.6	130.3	100
O=c1c(-c2ccc(O)cc2)coc2cc(O)cc(O)c12 [GENISTEIN]	-72.4	114.8	-76.7			

— ChEMBL document CHEMBL1158723, “Daucane sesquiterpenes from Ferula hermonis” (2005)
